ChEMBL document CHEMBL4513216, “Probing the Open Global Health Chemical Diversity Library for Multistage-Active Starting Points for Next-Generation Antimalarials” (ACS Infect Dis, 2020)

Test: Toxicity liver stage against HepG2, at 10uM
Type: cell-based
Design: test concentration 10 uM, cell line HepG2-A16-CD81EGFP
Conditions: human, HepG2-A16-CD81EGFP cells; read-out: INHIBITION
Procedure, shortened: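 Uninfected HepG2-A16-CD81EGFP cells, 3 × 10^3 per well, 1536-well, plated on prespotted compound at 10 μM final, parasite-free screening media added to match infected plates; puromycin 10 μM positive, DMSO 0.5% negative; run in parallel with 48 h PbLuc assay at 37 °C, 5% CO2; viability by CellTiter-Glo luminescence, normalized to controls.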

SMILES | cytotoxicity at 10 µM
O=C(Cn1cc(Cl)cn1)Nc1ccc2c(c1)OCCCO2 | 4.98%
CCC(CO)N(Cc1ccc(F)cc1)Cc1c(C)nn(C)c1Cl (stereo unspecified) | 8.64%
COc1ccc(Nc2nc3c(C)nn(C)c3c(=O)n2C)c(C)c1 | -6.06%
Cc1noc(C)c1CN1CCO[C@H]2CN(C3CCOCC3)C[C@H]21 | -1.41%
CC(C)CN1CCC2(C1)CN(c1ncccn1)C2 | 4.73%
CN(C)C(=O)c1cccc(C2CCN(c3ncccn3)CC2)n1 | 1.24%
Cc1nc2c(c(N(C)C)n1)CCN(C(=O)CN1CCC(O)CC1)C2 | 3.6%
CCN1CC2(CCN(C(=O)c3nc4cc(C)ccn4c3F)CC2)CC1=O | 12.3%
CN1CCC(NCC(O)c2cccc(OCc3ccccc3)c2)CC1 (stereo unspecified) | -11.7%
CC(C)N1CCC(N2CCCC(C(=O)NCC3(C)COC3)C2)CC1 (stereo unspecified) | -5.62%
COCCNC(=O)CN1CCN(c2nc3cc(C)ccc3o2)CC1 | 5.75%
N#Cc1ccccc1CN1C[C@H]2CC[C@@H](C1)N(Cc1cscn1)C2=O | -8.42%
Cc1nc(CNc2nc3c(s2)c(C)nn3C)cs1 | -109%
Cc1nc(NC(=O)C(C)N2CCN(c3cnccn3)CC2)sc1C (stereo unspecified) | 4.75%
O=C(CN1CCOC(Cn2cccn2)C1)NC(C1CC1)C1CC1 (stereo unspecified) | -42.1%
CCS(=O)(=O)c1ncc(CN2CCCC2)n1CCc1ccccc1 | 5.35%
c1cnc(NC[C@@H]2CCC[C@@H]3CN(Cc4cc[nH]n4)C[C@@H]32)nc1 | -13.1%
COC(=O)CCNC(=O)c1nc(NS(=O)(=O)c2ccccc2)sc1C | 8.23%
CCCN1CCCn2nc(CNS(=O)(=O)c3cccc(F)c3)cc2C1 | -13.1%
Cc1noc(CNC(=O)NCCc2ccc(Cl)cc2)n1 | 6.93%
CS(=O)(=O)N1CCC(c2nnc(CN3CCCC3)n2C2CC2)CC1 | -6.6%

SMILES | cytotoxicity at 10 µM
CNS(=O)(=O)CC(=O)NC(C)Cc1ccc(Br)cc1 (stereo unspecified) | -10.9%
NC(=O)c1cc2c(nc1N1C[C@H]3OC(=O)N(C4CCCC4)[C@H]3C1)CCC2 | 2.24%
NS(=O)(=O)N1CCc2ccc(NC(=O)CC(F)(F)F)cc21 | 6.15%
CCc1noc(CC)c1CC(=O)N1CCN(C(C#N)C(C)C)CC1 (stereo unspecified) | -9.66%
CCc1nnc(C2Cc3ccccc3CN2Cc2cc(C)no2)o1 (stereo unspecified) | -7.4%
Cn1cnnc1C1CCCN(C(=O)COc2ccccc2Cl)C1 (stereo unspecified) | -14.2%
CC(CNC(=O)N1CCS(=O)(=O)CC1)Cc1cccs1 (stereo unspecified) | -9.47%
COCCN1CCN(Cc2c(C)noc2C)Cc2ccc(C)nc21 | 3.47%
COc1ccc(CN2CCO[C@H]3CN(C(C)=O)CC[C@H]3C2=O)cc1 | -138%
CC(C)N1C[C@H](O)C[C@H]1c1nc(-c2ccc(OC(F)(F)F)cc2)no1 | -3.72%
c1cncc(COCC2CN(Cc3ccsc3)Cc3ccnn3C2)c1 (stereo unspecified) | -140%
CN(C)C[C@H]1OC[C@@H]2CCN(C(=O)c3ccc[nH]3)C[C@@H]21 | 5.41%
O=C(Nc1cnn(COc2ccc(F)cc2Cl)c1)C1CC1 | -10.6%
CN(C)S(=O)(=O)N1CC[C@]2(O)CCN(Cc3cccc(C#N)c3)C[C@@H]2C1 | -4.63%
Cc1cnn(C2CCCN(C(=O)c3ccnc(N(C)C)c3)C2)c1 (stereo unspecified) | 5.15%
COc1ccccc1CC(=O)NS(=O)(=O)c1ccc(NC(C)=O)cc1 | -2.18%
Cc1ccc(CC2COc3ccccc3C2)c(N)n1 (stereo unspecified) | -7.12%
CC(C)c1noc(C(C)N2CCN(Cc3cccs3)CC2)n1 (stereo unspecified) | -6.18%
Cc1cnn(C2CN(Cc3nc(-c4ccccc4C)no3)C2)c1 | -10.6%
CCOc1ccc(Cl)c(C(=O)NCCC(=O)Nc2ccccn2)n1 | -3.13%
CC(C)c1nc(CN(C)C2CCN(CCc3ccncc3)C2)no1 (stereo unspecified) | -28.4%

SMILES | cytotoxicity at 10 µM
CN(C)CCn1c2c(ccc1=O)CC(NCc1cccnc1)CC2 (stereo unspecified) | 14.4%
OC(c1ccccn1)C1CCN(Cc2cc3n(n2)CCNC3)CC1 (stereo unspecified) | 15.4%
CSCCC1c2nc[nH]c2CCN1Cc1ccnc2ccccc12 (stereo unspecified) | 13.2%
Cc1nc(CN2CCN(C(C)c3nc(C(C)C)no3)CC2)oc1C (stereo unspecified) | -9.16%
O=C1CCC2(CCC(NC(=O)NCc3cccnc3)CC2)N1 (stereo unspecified) | -5.25%
CCN1CCN(C(=O)c2ccc3c(c2)NC(=O)CN3)[C@H]2CS(=O)(=O)C[C@H]21 | -52.9%
CC(C)CCN1CCN(C(=O)c2c[nH]c(=O)[nH]2)CC1 | -6.49%
O=C(c1ccc[nH]1)N1CC[C@@H](OCC2CC2)[C@@H]1Cc1cccnc1 | 0.878%
CC(C)=CCCC(C)CN1CCC(n2cc(CO)nn2)CC1 (stereo unspecified) | -6.37%
c1cc(-c2c[nH]c([C@@H]3COCCN3C3CCOCC3)n2)ccn1 | -0.113%
Cc1noc(C)c1C(C)C(=O)N1CCCN(Cc2cscn2)CC1 (stereo unspecified) | -4.28%
COC(=O)N1CCN(CCCc2nnnn2-c2ccccc2)CC1 | 14%
CCCN1CCCC1Cn1nc(C)cc1C (stereo unspecified) | -7.72%
O=C(NCC1CCOC1)c1csc(Cc2ccccc2)n1 (stereo unspecified) | -118%
Cc1nc(C)n(CC2CCCN2Cc2cn3ccccc3n2)n1 (stereo unspecified) | -3.05%
Cc1cc(NC(=O)N2CCC[C@@H]2CO)nn1-c1cccc(Cl)c1 | -1.08%
COc1ccsc1C(=O)N1CCCC1c1c(C)nn(C)c1OC (stereo unspecified) | -0.561%
Cc1cccc2[nH]c(C3CCCN(Cc4ccc(CO)o4)C3)nc12 (stereo unspecified) | 9.83%
CC(C)n1cc(C(=O)N2CCN(c3cccc(C(F)(F)F)c3)CC2)cn1 | 5.37%
Cc1ccc(N2CCC3(CCN(C(=O)c4ccccn4)CC3)CC2)nn1 | 0.255%
COc1ccccc1OC1CN(C(=O)Cc2c(C)nc3ccccn23)C1 | -2.27%

SMILES | cytotoxicity at 10 µM
O=C1CCCN1C1CCN(S(=O)(=O)CCOc2ccc(F)cc2)CC1 | 5.94%
CSc1ccccc1C(=O)NCCCN1CCc2ccccc2C1 | -15.6%
CC(NC(=O)CN1C=Nc2ccccc2S1(=O)=O)c1ccccc1 (stereo unspecified) | -0.476%
COCC(=O)NCc1cc(=O)n2c(n1)CN(Cc1nccs1)CCC2 | -107%
Cn1c2c(c(=O)n1C)CN(C(=O)c1ccsc1)CCC2 | 5.04%
Cc1ccc(CNC(=O)CN(C)CC2CCN(CCO)CC2)s1 | 9.83%
Cc1cc(S(=O)(=O)N2CCC(S(C)(=O)=O)C2)ccc1F (stereo unspecified) | 0.246%
CCc1c(C)n(CC(=O)OC)c2nc3ccccc3n2c1=O | 1.44%
CSC(C)C(=O)NCc1ccnc(N2CCN(C)CC2)c1 (stereo unspecified) | -15.3%
O=C(O)Cn1ccc(=O)c2cc(F)ccc21 | -0.0342%
CCCN(Cc1nnnn1C1CC1)CC1COc2ccccc2O1 (stereo unspecified) | 2.04%
CS(=O)(=O)N1CCC2(CCCN(Cc3ccccn3)C2)C1 (stereo unspecified) | -148%
c1coc(-c2nnc(CN3CCOC(Cn4cccn4)C3)o2)c1 (stereo unspecified) | -11%
Cn1ccnc1CN1CCC2(CCCN2c2ncccn2)CC1 | 7.55%
CCOCc1nc(N2CCOCC2)sc1C(=O)NCc1ccco1 | 1.64%
CCc1cnc(C)nc1N1CCS(=O)(=O)CC1 | -43.3%
Cc1cc(C)nc(N2CCCC(c3cccc(-n4ccnc4)n3)C2)n1 (stereo unspecified) | -0.252%
O=C(Cc1ccsc1)N1C[C@@H]2OCCN(c3cnccn3)[C@@H]2C1 | 11.6%
